Source: ChEMBL document CHEMBL1130214, “6-(alkylamino)-9-alkylpurines. A new class of potential antipsychotic agents” (1997)

What was measured:
Rattus norvegicus [1] = experiment: Ability of intraperitoneally administered compound to antagonise apomorphine-induced aggression in male rats.; format: functional
In short: (§1)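 Male rats were dosed ip or orally as solutions or fine dispersions in water or 0.5% methylcellulose. Apomorphine-induced fighting between paired animals was scored 1 h after dosing, and stereotyped behavior was noted. Five pairs were used per dose. ED50 is the dose that cut fighting time by 50%, estimated approximately from two or three bracketing doses, and has no standard error.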

Rattus norvegicus [2] = experiment: Antagonists of apomorphine-induced aggression in male rats, administered perorally; format: functional; in short: as §1
Rattus norvegicus [3] = experiment: Inhibition of apomorphine-induced aggression in male rats after peroral administration of 25 mg/kg of compound; format: functional; conditions: route oral
In short: (§2)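 Male rats received a single screening dose, given in water or 0.5% methylcellulose as a solution or fine dispersion. Apomorphine-induced fighting in paired animals was observed starting 1 h after dosing, with five pairs per dose. The value is percent inhibition of fighting time at that dose. Stereotyped behavior was recorded during the fighting observation.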

Rattus norvegicus [4] = experiment: Inhibition of apomorphine-induced aggression in male rats after intraperitoneal administration of 25 mg/kg of compound; format: functional; conditions: ip; in short: as §2
Rattus norvegicus [5] = experiment: Ability of intraperitoneally administered compound (25 mg/kg) to antagonise apomorphine-induced aggression in male rats; d indicates toxic at 25 mg/Kg; format: functional, organism-based
Rattus norvegicus [6] = experiment: Compounds were tested for their ability to antagonise apomorphine-induced aggression in male rats. compound was administered perorally.; format: functional; conditions: po; in short: as §1
[7] = Rattus norvegicus, ip, read-out: ED50
[8] = Rattus norvegicus, po, read-out: ED50

Structure (SMILES) | ED50 (Rattus norvegicus [1]; [7]) | ED50 (Rattus norvegicus [2]; [8]) | other results
c1nc(NC2CC2)c2ncn(CC3CC3)c2n1 | 4 mg/kg | 12 mg/kg | 
O=CN(c1ncnc2c1ncn2C1CCC1)C1CC1 | 20 mg/kg |  | inhibition in vivo at 25 mg/kg (Rattus norvegicus [3]): 0%
c1ccc(Nc2ncnc3c2ncn3CC2CC2)cc1 |  |  | inhibition in vivo at 25 mg/kg (Rattus norvegicus [4]): 0%
Clc1nc(NC2CC2)c2ncn(CC3CC3)c2n1 | 2.5 mg/kg | 4 mg/kg | 
CC(C)n1cnc2c(NC3CC3)ncnc21 | 4 mg/kg | 30 mg/kg | 
c1nc(NC2CC2)c2ncn(C3CC3)c2n1 | 4.5 mg/kg | 20 mg/kg | 
CN(C)c1ncnc2c1ncn2Cc1ccccc1 | 15 mg/kg | 52 mg/kg | 
CCCCn1cnc2c(N(C)C)ncnc21 | 10 mg/kg |  | 
CN(C)c1ncnc2c1ncn2C1CCC1 | 11 mg/kg | 26 mg/kg | 
CN(C)c1ncnc2c1ncn2C1CCCCC1 |  |  | inhibition in vivo at 25 mg/kg (Rattus norvegicus [4]): 70%
CN(C)c1ncnc2c1ncn2C1CCCCCC1 |  |  | inhibition in vivo at 25 mg/kg (Rattus norvegicus [4]): 0%
CC(C1CC1)n1cnc2c(NC3CC3)ncnc21 (stereo in doubt; 60) |  |  | ED50 (Rattus norvegicus [1]): 2 mg/kg; ED50 (Rattus norvegicus [2]): 9 mg/kg
CSCn1cnc2c(NC3CC3)ncnc21 | 23 mg/kg |  | 
CN(c1ncnc2c1ncn2CC1CC1)C1CC1 | 7.5 mg/kg | 35 mg/kg | 
c1nc(NC2CC2)c2ncn(C3CCC3)c2n1 | 19 mg/kg |  | 
Nc1nc(NC2CC2)c2ncn(CC3CC3)c2n1 | 9 mg/kg |  | inhibition in vivo at 25 mg/kg (Rattus norvegicus [3]): 26%
CN(C)c1ncnc2c1ncn2Cc1ccc(N)cc1 | 17 mg/kg |  | 
O=CN(c1ncnc2c1ncn2C1CC1)C1CC1 | 2.4 mg/kg | 7.4 mg/kg | 
CCN(CC)c1ncnc2c1ncn2CC1CC1 |  |  | inhibition in vivo at 25 mg/kg (Rattus norvegicus [4]): 0%
CN(c1ncnc2c1ncn2C1CC1)C1CC1 | 4.5 mg/kg | 12.5 mg/kg | 
CN(C)c1ncnc2c1ncn2Cc1cccc(Cl)c1 | 50 mg/kg |  | 
CC(C)(C)Nc1ncnc2c1ncn2CC1CC1 |  |  | inhibition in vivo at 25 mg/kg (Rattus norvegicus [4]): 0%
CN(C)c1ncnc2c1ncn2Cc1ccccc1F | 37 mg/kg |  | 
CCn1cnc2c(N(C)C)ncnc21 | 15 mg/kg |  | 

Structure (SMILES) | ED50 (Rattus norvegicus [1]; [7]) | ED50 (Rattus norvegicus [2]; [8]) | other results
CN(C)c1ncnc2c1ncn2C1CC1 | 9 mg/kg | 25 mg/kg | 
CC(=O)N(c1ncnc2c1ncn2C1CC1)C1CC1 |  |  | inhibition in vivo at 25 mg/kg (Rattus norvegicus [4]): 22%
CCCOc1nc(NC2CC2)c2ncn(CC3CC3)c2n1 | 2.5 mg/kg | 2.5 mg/kg | 
CCCn1cnc2c(N(C)C)ncnc21 | 14 mg/kg | 15 mg/kg | 
CC(C)Cn1cnc2c(NC3CC3)ncnc21 | 10 mg/kg |  | inhibition in vivo at 25 mg/kg (Rattus norvegicus [3]): 0%
FC(F)(F)c1nc(NC2CC2)c2ncn(CC3CC3)c2n1 | 0.9 mg/kg | 2 mg/kg | 
CC(C)n1cnc2c(N(C)C)ncnc21 | 11 mg/kg | 15 mg/kg | 
CCC(C)n1cnc2c(NC3CC3)ncnc21 (stereo not drawn) | 13.5 mg/kg |  | 
CC(C1CC1)n1cnc2c(NC3CC3)ncnc21 (stereo in doubt; 61) |  |  | ED50 (Rattus norvegicus [1]): 12.5 mg/kg; ED50 (Rattus norvegicus [2]): >25 mg/kg
CCC(C)n1cnc2c(N(C)C)ncnc21 (stereo not drawn) | 14 mg/kg |  | 
c1nc(NC2CC2)c2ncn(C3CCCC3)c2n1 |  |  | ED50 (Rattus norvegicus [5]): Toxic
CN(C)c1ncnc2c1ncn2Cc1ccc(O)cc1 |  |  | inhibition in vivo at 25 mg/kg (Rattus norvegicus [4]): 0%
O=CN(c1ncnc2c1ncn2CC1CCC1)C1CC1 | 7 mg/kg |  | 
c1nc(N2CCC2)c2ncn(CC3CC3)c2n1 |  |  | inhibition in vivo at 25 mg/kg (Rattus norvegicus [4]): 30%
COc1nc(NC2CC2)c2ncn(CC3CC3)c2n1 |  |  | ED50 (Rattus norvegicus [6]): 3.7 mg/kg
CN(C)c1ncnc2c1ncn2Cc1cccc(N)c1 | 23 mg/kg | 58 mg/kg | 
Nc1ncnc2c1ncn2CC1CC1 | 20 mg/kg |  | 
CCNc1nc(NC2CC2)c2ncn(CC3CC3)c2n1 | 9 mg/kg |  | ED50 (Rattus norvegicus [6]): 11 mg/kg
CCN(c1ncnc2c1ncn2CC1CC1)C1CC1 | 20 mg/kg |  | 
c1nc(NCC2CC2)c2ncn(CC3CC3)c2n1 |  |  | inhibition in vivo at 25 mg/kg (Rattus norvegicus [4]): 28%
CSc1nc(NC2CC2)c2ncn(CC3CC3)c2n1 | 5 mg/kg |  | 
CC(C)N(C)c1ncnc2c1ncn2CC1CC1 |  |  | inhibition in vivo at 25 mg/kg (Rattus norvegicus [4]): 32%
CCCCn1cnc2c(NC3CC3)ncnc21 | 18 mg/kg |  | 
CN(C)c1ncnc2c1ncn2Cc1cccc(C#N)c1 | 13 mg/kg |  | 

Structure (SMILES) | ED50 (Rattus norvegicus [1]; [7]) | ED50 (Rattus norvegicus [2]; [8]) | other results
CCCCCn1cnc2c(N(C)C)ncnc21 |  |  | inhibition in vivo at 25 mg/kg (Rattus norvegicus [4]): 0%
CCN(C)c1ncnc2c1ncn2CC1CC1 | 12.5 mg/kg |  | 
CN(C)c1ncnc2c1ncn2C |  |  | inhibition in vivo at 25 mg/kg (Rattus norvegicus [4]): 30%
CCOc1nc(NC2CC2)c2ncn(CC3CC3)c2n1 | 0.8 mg/kg | 4 mg/kg | 
CN(C)c1ncnc2c1ncn2CC1CC1 | 4.5 mg/kg | 17 mg/kg | 
CN(C)c1ncnc2c1ncn2Cc1ccccc1[N+](=O)[O-] |  |  | inhibition in vivo at 25 mg/kg (Rattus norvegicus [4]): 0%
c1nc(NC2CCC2)c2ncn(CC3CC3)c2n1 |  |  | inhibition in vivo at 25 mg/kg (Rattus norvegicus [4]): 0%
c1nc(NC2CC2)c2ncn(CC3CCCC3)c2n1 | 15 mg/kg |  | 
CC(C1CC1)n1cnc2c(N(C=O)C3CC3)ncnc21 (stereo not drawn) | 2.5 mg/kg | 7.5 mg/kg | 
CNc1ncnc2c1ncn2CC1CC1 | 12 mg/kg |  | inhibition in vivo at 25 mg/kg (Rattus norvegicus [3]): 38%
CC(C1CC1)n1cnc2c(NC3CC3)ncnc21 (stereo in doubt; 59) |  |  | ED50 (Rattus norvegicus [1]): 4.5 mg/kg; ED50 (Rattus norvegicus [2]): 25 mg/kg
CCCNc1ncnc2c1ncn2CC1CC1 |  |  | inhibition in vivo at 25 mg/kg (Rattus norvegicus [4]): 0%
CCCn1cnc2c(NC3CC3)ncnc21 | 6 mg/kg |  | 
c1nc(N2CCCCC2)c2ncn(CC3CC3)c2n1 |  |  | inhibition in vivo at 25 mg/kg (Rattus norvegicus [4]): 28%
CC(C)Cn1cnc2c(N(C)C)ncnc21 | 5 mg/kg | 22 mg/kg | 
CN(C)c1ncnc2c1ncn2CC1CCC1 | 8 mg/kg |  | 
CCNc1ncnc2c1ncn2CC1CC1 | 22 mg/kg |  | 
c1nc(NC2CC2)c2ncn(CC3CCC3)c2n1 | 10 mg/kg | 44 mg/kg | 
CN(C)c1ncnc2c1ncn2C1CCCC1 |  |  | inhibition in vivo at 25 mg/kg (Rattus norvegicus [4]): 27%
CN(C)c1ncnc2c1ncn2CC1CCCCC1 |  |  | inhibition in vivo at 25 mg/kg (Rattus norvegicus [4]): 0%
CN(C)c1ncnc2c1ncn2Cc1cccc(NC(=O)C(N)Cc2ccccc2)c1 (stereo not drawn) | 27 mg/kg | 96 mg/kg | 
CNc1nc(NC2CC2)c2ncn(CC3CC3)c2n1 | 3 mg/kg | 12.5 mg/kg | 
O=CN(c1ncnc2c1ncn2CC1CC1)C1CC1 | 8 mg/kg | 30 mg/kg | 
COc1ccc(Cn2cnc3c(N(C)C)ncnc32)cc1 | 58 mg/kg |  | 
